The test system of assay [1] is Gal4(1–148)+KBP 2.20-mediated transcription. As to the kind of experiment: Competitive inhibition, firefly luciferase reporter assay in HeLa cells. Type of assay: cell-based. The settings on record: 0 → 20 μM, activity measured 40 h after compound addition.
Assay [2] addresses murine CBP KIX domain (CBP(586–672)) (Mus musculus, UniProt P45481). As to the kind of experiment: Fluorescence polarization binding to CBP KIX domain. Summed up: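 Test compounds carried a fluorescein label at the amino terminus and were held at a constant concentration. Each was incubated at 25°C with increasing concentrations of exogenously expressed murine CBP KIX domain (residues 586–672). Fluorescence polarization was read at each protein concentration. Dissociation constants were obtained by Levenberg-Marquardt least-squares fitting of the binding data.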
On the technique in general: Fluorescence polarisation rises when a labelled molecule tumbles more slowly, as on binding a larger partner.

Ends that are not written are not given here.

Sequence of murine CBP KIX domain (CBP(586–672)) (P45481 586-672): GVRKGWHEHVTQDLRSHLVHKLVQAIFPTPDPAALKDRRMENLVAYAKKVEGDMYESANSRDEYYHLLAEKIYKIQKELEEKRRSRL

“SWAVYELLFGS-NH2 (C-terminus assumed) [KBP 2.20]”: the “Inhibitory activity on KBP 2.20-mediated transcription (in words)” value in assay [1] was “little or no inhibitory activity”. For the same substance, the “Fold lower dissociation constant for the KIX domain relative to KBP 1.66” value in assay [2] is on record as ~ 3 fold.

In the case of SRAVRELLFGS, the “Inhibitory activity on KBP 2.20-mediated transcription (in words)” value in assay [1] is reported as “no impact”.

Values taken from PMC4322771 (Biopolymers, 2008).
